In ChEMBL document CHEMBL4028856, “Discovery of Small Molecules Targeting the Synergy of Cardiac Transcription Factors GATA4 and NKX2-5” (J Med Chem, 2017):

Each molecule was assayed against GATA4/NKX2-5 (Mus musculus, UniProt P42582+Q08369) (assay: Inhibition of mouse GATA4/NKX2-5 transcriptional synergy expressed in African green monkey COS-1 cells measured after 30 hrs by dual luciferase reporter gene assay).
Chain of GATA4/NKX2-5 (Q08369 whole entry): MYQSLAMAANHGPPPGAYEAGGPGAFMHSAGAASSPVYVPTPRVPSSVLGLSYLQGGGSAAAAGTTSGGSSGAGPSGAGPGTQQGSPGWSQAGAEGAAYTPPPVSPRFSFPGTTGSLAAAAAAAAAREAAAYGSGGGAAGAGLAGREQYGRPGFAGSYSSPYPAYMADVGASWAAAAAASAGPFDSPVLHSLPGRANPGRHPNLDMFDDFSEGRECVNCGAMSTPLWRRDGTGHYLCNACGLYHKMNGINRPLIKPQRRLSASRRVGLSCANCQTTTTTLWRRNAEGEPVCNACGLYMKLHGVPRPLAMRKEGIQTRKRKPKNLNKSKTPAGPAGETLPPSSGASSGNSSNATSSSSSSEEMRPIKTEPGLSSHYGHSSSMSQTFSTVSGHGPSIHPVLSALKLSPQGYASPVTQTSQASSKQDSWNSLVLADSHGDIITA
Chain of GATA4/NKX2-5 (P42582 whole entry): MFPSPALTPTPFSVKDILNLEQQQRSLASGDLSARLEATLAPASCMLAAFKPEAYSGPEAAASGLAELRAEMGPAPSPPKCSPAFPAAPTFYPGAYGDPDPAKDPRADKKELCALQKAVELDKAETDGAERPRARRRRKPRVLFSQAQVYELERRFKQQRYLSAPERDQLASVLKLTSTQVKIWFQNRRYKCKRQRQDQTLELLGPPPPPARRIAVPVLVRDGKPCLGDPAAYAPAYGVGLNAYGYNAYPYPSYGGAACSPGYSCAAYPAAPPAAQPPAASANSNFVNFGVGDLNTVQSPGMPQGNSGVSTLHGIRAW
Type: cell-based
Method in brief: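 COS-1 cells co-transfected (Fugene 6, DNA:reagent 1:3) with p3xNKE-luc, Renilla pRL-TKd238 control, and pMT2-GATA4, pMT2-NKX2-5, both, or empty pMT2; DNA balanced with pMT2. Compounds added 6 h post-transfection in 0.1% DMSO, medium renewed at 24 h, lysis at 30 h. Dual-luciferase read-out, firefly/Renilla normalized to vehicle; duplicate wells.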
With `Cc1onc(-c2ccccc2)c1C(=O)Nc1cccc(S(=O)(=O)N2CCCC2)c1` the IC50 was 33 µM. In the case of `Cc1onc(-c2ccccc2)c1C(=O)Nc1ccc2c(c1)OC1(CCCC1)O2`, the IC50 is reported as 23 µM. `Cc1onc(-c2ccccc2)c1C(=O)Nc1ccc(C(C)C)cc1` gave an IC50 of 16 µM. Work on `CCN(CC)S(=O)(=O)c1cccc(NC(=O)c2c(-c3ccccc3)noc2C)c1` yielded an IC50 greater than 50 µM. In the case of `COc1cccc(/C=N/n2c(SC)nnc2-c2ccccc2)c1OC`, the IC50 is reported as greater than 50 µM. `CC(C)(C)c1ccc(/C=N/n2c(S)nnc2-c2ccncc2)cc1` was tested, and the IC50 was 7 µM. In the case of `Cc1cccc(/C=N/n2c(S)nnc2-c2ccccc2)c1`, the IC50 is reported as greater than 50 µM. For `O=c1cc(-c2ccc(O)cc2)oc2cc(O)cc(O)c12` [APIGENIN], the IC50 was 24 µM. For `CCN(CC)c1ccc(/C=N/n2c(S)nnc2-c2ccc(OC)cc2)cc1`, the IC50 was 19 µM. `CCCC(=O)Nc1ccc(C(=O)NCC(C)C)cc1` gave an IC50 greater than 50 µM. For `COc1ccc(/C=N/n2c(S)nnc2-c2ccccc2)cc1C`, the IC50 was 11 µM. `CC(C)CCN1C(=O)S/C(=C\c2ccc(N(C)C)cc2)C1=O` was tested, and the IC50 was 10 µM. In the case of `Cc1onc(-c2ccccc2)c1C(=O)Nc1ccc(N2CCCCC2)cc1`, the IC50 is reported as greater than 50 µM. `C=CCc1cccc(/C=N/n2c(S)nnc2-c2ccccc2)c1O` showed an IC50 of 20 µM. `CCc1ccc(/C=C2\SC(=O)NC2=O)cc1` gave an IC50 of 21 µM. For `Cc1nc(-c2ccc(NC(=O)c3c(-c4ccccc4)noc3C)cc2)cs1`, the IC50 was greater than 50 µM. `Cc1onc(-c2ccccc2)c1C(=O)Nc1ccc(Sc2nccn2C)cc1` was tested, and the IC50 was greater than 50 µM. `O=C1NC(=O)/C(=C/c2cccc([N+](=O)[O-])c2)S1` showed an IC50 of 20 µM. In the case of `CCN1C(=O)S/C(=C\c2ccc(N3CCCC3)c(F)c2)C1=O`, the IC50 is reported as 8 µM. In the case of `CCOc1ccc(/C=C2\SC(=O)N(CC)C2=O)cc1OCC`, the IC50 is reported as 26 µM. `CCN(CC)S(=O)(=O)c1cc(NC(=O)c2c(-c3ccccc3)noc2C)ccc1C` showed an IC50 greater than 50 µM. `Cc1onc(-c2ccccc2)c1C(=O)Nc1cccc(S(=O)(=O)NCc2ccco2)c1` was tested, and the IC50 was 20 µM. `CCOc1ccc(NC(=O)c2c(-c3ccccc3)noc2C)cc1` was tested, and the IC50 was 20 µM. `Cc1onc(-c2ccccc2)c1C(=O)Nc1ccc2c(c1)CCC2` gave an IC50 of 17 µM. For `Sc1nnc(-c2ccccc2)n1/N=C/c1cccc(Oc2ccccc2)c1`, the IC50 was 13 µM. For `CC(C)(C)c1ccc(/C=N/n2c(S)nnc2-c2cccnc2)cc1`, the IC50 was 30 µM. Work on `COc1cccc(/C=N/n2c(S)nnc2-c2ccccc2)c1OC` yielded an IC50 of 8 µM. `CC(C)CNC(=O)c1ccc(NC(=O)C(F)(F)F)cc1` showed an IC50 of 42 µM. With `Cc1onc(-c2ccccc2)c1C(=O)Nc1cccc(S(=O)(=O)NC2=NC=CC2)c1` the IC50 was 28 µM. For `Cc1onc(-c2ccccc2)c1C(=O)Nc1cccc(C(=O)NC2CC2)c1`, the IC50 was 20 µM. `Cc1onc(-c2ccccc2)c1C(=O)Nc1ccc(Oc2ccccc2)cc1` gave an IC50 greater than 50 µM. Molecule `O=c1cc(-c2ccc(O)c(O)c2)oc2cc(O)cc(O)c12` [LUTEOLIN] has an IC50 of 22 µM. Work on `CCC(C)c1ccc(NC(=O)c2c(-c3ccccc3Cl)noc2C)cc1` (centres undefined) yielded an IC50 of 20 µM. Molecule `CC(C)CNC(=O)c1ccc(NC(=O)C2CCCO2)cc1` (centres undefined) has an IC50 greater than 50 µM. `c1ccc(-c2nonc2-c2ccccc2)cc1` gave an IC50 of 50 µM. `COc1cccc(/C=N/n2c(S)nnc2-c2ccccc2)c1` showed an IC50 greater than 50 µM. `CCOc1ccc(/C=N/n2c(S)nnc2C2CCCCC2)cc1` gave an IC50 of 7 µM. `CC(C)COC(=O)c1ccc(NC(=O)CCC(=O)O)cc1` showed an IC50 of 37 µM. Work on `CC(C)CNC(=O)c1ccc(NC(=O)C2CCCCC2)cc1` yielded an IC50 greater than 50 µM.
